Source: paper PMC5494147 (Bioorganic & medicinal chemistry, 2017)

Assays:
[1] = tested on: histone H3 (Lys9/14) acetylation in HCT116 cells; assay: Immunoblot analysis of histone hyperacetylation; type: cell-based; conditions: HCT116, 8 h post-treatment
Procedure, shortened: (§1)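 Cells grown in DMEM with 10% FBS at 37 °C, 5% CO2; 4 × 10^5 cells seeded and incubated overnight. Treated 8 h with test compound at 0–10 μM final or 1% EtOH vehicle. Whole-cell lysates normalised by BCA; equal protein run on SDS-PAGE, transferred to PVDF, probed with anti-acetyl histone H3 antibody and β-actin, chemiluminescent detection.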

[2] = tested on: histone H3 (Lys9/14) acetylation in MDA-MB-231 cells; assay: Immunoblot analysis of histone hyperacetylation; type: cell-based; conditions: MDA-MB-231, 8 h post-treatment
Procedure, shortened: as §1

sirtuins = assay: HDAC enzyme inhibitory assay; type: biochemical; conditions: up to concentrations of 10 μM
HDAC isoform 11 = target: T1, HDAC isoform 11 (Homo sapiens, UniProt Q96DB2); assay: HDAC enzyme inhibitory assay; type: biochemical; conditions: up to concentrations of 10 μM
T1 sequence (Q96DB2 1-347): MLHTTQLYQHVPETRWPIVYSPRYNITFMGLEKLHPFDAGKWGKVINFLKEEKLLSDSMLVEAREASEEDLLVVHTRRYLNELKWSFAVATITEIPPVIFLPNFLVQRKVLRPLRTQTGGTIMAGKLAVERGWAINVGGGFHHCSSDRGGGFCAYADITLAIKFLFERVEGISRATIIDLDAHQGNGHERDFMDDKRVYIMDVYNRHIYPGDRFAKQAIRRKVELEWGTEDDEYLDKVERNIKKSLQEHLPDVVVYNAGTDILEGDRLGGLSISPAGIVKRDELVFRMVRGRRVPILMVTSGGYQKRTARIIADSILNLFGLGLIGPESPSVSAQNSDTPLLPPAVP

HDAC isoform 9 = HDAC isoform 9 (Homo sapiens, UniProt Q9UKV0); assay: HDAC enzyme inhibitory assay; type: biochemical; conditions: up to concentrations of 10 μM
HDAC isoform 7 = target: T2, HDAC isoform 7 (Homo sapiens, UniProt Q8WUI4); assay: HDAC enzyme inhibitory assay; type: biochemical; conditions: up to concentrations of 10 μM
T2 sequence (Q8WUI4 1-952): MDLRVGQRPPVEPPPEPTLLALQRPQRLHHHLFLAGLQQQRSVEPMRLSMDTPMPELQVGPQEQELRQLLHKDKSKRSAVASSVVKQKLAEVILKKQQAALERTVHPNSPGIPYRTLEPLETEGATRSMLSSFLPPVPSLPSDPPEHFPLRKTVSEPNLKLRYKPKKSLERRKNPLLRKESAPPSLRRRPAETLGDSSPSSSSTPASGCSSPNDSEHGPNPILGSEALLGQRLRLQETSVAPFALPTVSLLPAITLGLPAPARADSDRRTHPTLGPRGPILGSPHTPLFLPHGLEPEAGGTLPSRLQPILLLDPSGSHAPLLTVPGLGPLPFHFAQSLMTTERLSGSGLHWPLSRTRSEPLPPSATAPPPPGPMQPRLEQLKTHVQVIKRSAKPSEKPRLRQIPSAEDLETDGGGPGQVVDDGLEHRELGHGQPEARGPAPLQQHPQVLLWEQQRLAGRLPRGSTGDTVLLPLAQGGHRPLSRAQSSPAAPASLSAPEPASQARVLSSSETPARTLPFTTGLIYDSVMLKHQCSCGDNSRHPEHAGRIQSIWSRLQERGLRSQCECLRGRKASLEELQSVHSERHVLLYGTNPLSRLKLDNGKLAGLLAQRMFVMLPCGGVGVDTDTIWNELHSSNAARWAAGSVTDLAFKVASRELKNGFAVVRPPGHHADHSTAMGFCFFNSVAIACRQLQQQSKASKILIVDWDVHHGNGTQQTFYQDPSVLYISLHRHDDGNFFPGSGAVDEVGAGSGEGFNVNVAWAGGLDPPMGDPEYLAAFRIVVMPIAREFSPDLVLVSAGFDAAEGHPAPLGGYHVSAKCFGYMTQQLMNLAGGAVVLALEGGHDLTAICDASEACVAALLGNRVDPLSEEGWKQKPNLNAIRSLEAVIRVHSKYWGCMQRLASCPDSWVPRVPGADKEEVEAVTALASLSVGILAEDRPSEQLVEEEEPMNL

HDAC isoform 4 = HDAC isoform 4 (Homo sapiens, UniProt P56524); assay: HDAC enzyme inhibitory assay; type: biochemical; conditions: up to concentrations of 10 μM
HDAC8 = target: T3, HDAC8 (Homo sapiens, UniProt Q9BY41); conditions: compared with HDACs 1–3; ref [5]–[6], [6c]; cited from earlier work
T3 sequence (Q9BY41 1-377): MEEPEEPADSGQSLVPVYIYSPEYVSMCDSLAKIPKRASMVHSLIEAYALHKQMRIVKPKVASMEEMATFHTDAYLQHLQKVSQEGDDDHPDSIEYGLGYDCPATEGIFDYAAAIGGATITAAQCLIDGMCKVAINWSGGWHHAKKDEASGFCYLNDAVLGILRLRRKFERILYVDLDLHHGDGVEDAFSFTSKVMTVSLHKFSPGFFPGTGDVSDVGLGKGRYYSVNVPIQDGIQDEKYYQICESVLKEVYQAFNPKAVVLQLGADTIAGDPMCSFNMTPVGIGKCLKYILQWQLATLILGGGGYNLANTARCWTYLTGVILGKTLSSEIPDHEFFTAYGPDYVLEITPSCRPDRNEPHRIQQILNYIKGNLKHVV

HDAC10 = target: T4, HDAC10 (Homo sapiens, UniProt Q969S8); conditions: among class II isoforms; ref [5]–[6], [6c]; cited from earlier work
T4 sequence (Q969S8 1-669): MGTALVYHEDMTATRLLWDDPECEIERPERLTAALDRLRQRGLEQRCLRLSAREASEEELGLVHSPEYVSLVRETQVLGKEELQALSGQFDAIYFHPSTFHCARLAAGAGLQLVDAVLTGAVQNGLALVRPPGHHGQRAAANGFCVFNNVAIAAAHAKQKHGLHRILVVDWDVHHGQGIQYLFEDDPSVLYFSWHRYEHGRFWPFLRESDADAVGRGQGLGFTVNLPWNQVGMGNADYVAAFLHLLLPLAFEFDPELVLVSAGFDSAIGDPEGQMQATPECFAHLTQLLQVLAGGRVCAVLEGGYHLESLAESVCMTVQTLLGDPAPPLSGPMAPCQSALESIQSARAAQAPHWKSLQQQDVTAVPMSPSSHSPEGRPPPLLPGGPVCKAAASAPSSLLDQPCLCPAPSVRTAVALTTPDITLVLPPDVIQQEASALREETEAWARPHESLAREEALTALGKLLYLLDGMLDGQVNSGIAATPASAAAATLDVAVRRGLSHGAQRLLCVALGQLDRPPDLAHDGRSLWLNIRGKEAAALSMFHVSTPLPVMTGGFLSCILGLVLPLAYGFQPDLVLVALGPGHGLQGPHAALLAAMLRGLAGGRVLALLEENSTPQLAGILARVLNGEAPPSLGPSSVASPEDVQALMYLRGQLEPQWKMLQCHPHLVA

HDAC6 = target: T5, HDAC6 (Homo sapiens, UniProt Q9UBN7); conditions: relative to the strongly inhibited isoforms; ref [5]–[6], [6c]; cited from earlier work
T5 sequence (Q9UBN7 1-1215): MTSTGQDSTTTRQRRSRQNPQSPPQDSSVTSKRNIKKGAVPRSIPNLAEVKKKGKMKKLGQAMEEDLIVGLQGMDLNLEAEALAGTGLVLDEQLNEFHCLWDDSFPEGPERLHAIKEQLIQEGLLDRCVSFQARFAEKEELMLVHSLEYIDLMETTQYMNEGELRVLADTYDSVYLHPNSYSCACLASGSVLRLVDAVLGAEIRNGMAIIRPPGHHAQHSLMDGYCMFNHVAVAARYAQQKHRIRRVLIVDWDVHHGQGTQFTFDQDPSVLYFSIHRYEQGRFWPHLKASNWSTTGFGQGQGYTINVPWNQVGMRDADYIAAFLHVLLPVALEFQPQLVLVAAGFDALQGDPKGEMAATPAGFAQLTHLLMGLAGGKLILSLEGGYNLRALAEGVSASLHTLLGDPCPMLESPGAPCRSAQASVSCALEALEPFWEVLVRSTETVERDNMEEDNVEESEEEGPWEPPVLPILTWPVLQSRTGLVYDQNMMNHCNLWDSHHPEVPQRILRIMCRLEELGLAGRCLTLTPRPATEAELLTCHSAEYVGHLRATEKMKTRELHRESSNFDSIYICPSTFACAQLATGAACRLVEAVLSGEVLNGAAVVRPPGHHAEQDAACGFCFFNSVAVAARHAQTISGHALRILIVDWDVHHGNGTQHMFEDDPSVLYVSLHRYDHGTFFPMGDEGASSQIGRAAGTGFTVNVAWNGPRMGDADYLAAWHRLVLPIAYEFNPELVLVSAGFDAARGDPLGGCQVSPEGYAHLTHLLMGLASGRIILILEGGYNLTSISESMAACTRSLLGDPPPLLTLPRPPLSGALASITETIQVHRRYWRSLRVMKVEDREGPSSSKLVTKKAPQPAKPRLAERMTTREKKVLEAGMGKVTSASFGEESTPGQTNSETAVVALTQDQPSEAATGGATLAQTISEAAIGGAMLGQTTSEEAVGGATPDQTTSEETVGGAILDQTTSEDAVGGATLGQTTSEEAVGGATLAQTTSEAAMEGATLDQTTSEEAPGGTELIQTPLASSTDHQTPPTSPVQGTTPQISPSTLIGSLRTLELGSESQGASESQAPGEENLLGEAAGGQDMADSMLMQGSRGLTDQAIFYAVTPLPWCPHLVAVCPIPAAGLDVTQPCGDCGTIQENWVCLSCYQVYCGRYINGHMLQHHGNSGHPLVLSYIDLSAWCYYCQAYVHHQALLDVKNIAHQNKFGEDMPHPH

HDAC11 = conditions: ref [5]–[6], [6c]; cited from earlier work

Chain of HDAC isoform 9 (Q9UKV0 whole entry, canonical isoform): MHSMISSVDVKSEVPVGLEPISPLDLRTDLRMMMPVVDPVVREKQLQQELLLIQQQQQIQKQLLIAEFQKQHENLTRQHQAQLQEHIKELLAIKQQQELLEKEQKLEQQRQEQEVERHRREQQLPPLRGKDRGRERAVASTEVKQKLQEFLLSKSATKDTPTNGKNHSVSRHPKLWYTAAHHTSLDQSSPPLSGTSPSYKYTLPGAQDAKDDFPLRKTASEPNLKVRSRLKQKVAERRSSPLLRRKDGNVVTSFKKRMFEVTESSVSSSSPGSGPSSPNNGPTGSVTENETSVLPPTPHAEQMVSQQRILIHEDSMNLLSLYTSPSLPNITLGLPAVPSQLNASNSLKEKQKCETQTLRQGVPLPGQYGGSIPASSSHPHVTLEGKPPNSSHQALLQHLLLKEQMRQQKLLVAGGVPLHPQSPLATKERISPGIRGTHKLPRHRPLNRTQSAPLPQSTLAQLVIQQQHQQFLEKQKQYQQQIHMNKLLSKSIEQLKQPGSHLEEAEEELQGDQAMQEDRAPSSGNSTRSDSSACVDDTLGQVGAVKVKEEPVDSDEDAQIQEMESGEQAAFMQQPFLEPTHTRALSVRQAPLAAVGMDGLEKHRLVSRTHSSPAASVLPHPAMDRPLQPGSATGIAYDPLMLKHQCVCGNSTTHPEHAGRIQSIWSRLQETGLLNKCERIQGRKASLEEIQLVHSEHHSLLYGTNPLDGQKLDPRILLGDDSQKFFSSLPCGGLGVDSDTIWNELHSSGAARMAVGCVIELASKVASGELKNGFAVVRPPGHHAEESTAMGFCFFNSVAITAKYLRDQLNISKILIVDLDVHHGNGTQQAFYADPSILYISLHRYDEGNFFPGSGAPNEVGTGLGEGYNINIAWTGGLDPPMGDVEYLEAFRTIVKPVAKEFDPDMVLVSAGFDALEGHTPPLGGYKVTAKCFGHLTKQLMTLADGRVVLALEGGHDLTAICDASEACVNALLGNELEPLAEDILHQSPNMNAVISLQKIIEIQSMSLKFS
Chain of HDAC isoform 4 (P56524 whole entry, canonical isoform): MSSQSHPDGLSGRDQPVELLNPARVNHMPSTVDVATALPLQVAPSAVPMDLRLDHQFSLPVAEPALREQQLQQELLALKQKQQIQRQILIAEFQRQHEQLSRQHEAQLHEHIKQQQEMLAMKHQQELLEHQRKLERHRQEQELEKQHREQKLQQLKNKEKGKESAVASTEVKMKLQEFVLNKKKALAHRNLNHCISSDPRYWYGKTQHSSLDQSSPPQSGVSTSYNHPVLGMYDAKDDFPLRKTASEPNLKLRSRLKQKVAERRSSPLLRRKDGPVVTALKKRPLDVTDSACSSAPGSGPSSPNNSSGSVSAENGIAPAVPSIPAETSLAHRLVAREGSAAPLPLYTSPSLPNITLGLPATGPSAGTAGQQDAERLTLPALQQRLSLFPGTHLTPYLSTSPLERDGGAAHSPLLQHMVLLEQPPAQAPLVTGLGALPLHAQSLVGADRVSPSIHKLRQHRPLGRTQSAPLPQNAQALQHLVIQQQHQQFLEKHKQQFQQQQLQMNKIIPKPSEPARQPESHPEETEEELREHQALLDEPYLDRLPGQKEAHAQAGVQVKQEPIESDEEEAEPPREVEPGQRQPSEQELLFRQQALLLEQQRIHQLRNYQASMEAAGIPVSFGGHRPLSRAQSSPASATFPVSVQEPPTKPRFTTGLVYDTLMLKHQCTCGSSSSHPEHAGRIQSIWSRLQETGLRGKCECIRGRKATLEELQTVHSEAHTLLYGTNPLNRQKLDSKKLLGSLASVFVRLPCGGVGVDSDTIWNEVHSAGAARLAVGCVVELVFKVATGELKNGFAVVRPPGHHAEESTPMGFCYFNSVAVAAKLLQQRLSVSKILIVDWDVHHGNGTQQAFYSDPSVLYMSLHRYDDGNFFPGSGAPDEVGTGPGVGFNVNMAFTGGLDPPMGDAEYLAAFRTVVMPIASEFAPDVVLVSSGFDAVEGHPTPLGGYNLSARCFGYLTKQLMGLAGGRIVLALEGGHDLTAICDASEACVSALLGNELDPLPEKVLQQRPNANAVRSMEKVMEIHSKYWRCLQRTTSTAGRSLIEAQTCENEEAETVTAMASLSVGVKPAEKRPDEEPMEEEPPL

CC(C)[C@@H]1NC(=O)[C@]2(C)CSC(=N2)c2csc(n2)CNC(=O)C[C@@H](/C=C/CCSCCS)OC1=O [compound 8]
histone H3 (Lys9/14) hyperacetylation [1]: dose-dependent increase | histone H3 (Lys9/14) hyperacetylation [2]: dose-dependent increase

CC(C)[C@@H]1NC(=O)[C@]2(C)CSC(=N2)c2csc(n2)CNC(=O)C[C@@H](/C=C/CCS)OC1=O [compound 6, largazole thiol]
inhibitory activity against sirtuins (sirtuins): None of the compounds tested, including largazole thiol 6, showed any inhibitory activity | inhibitory activity against isoform 11 (HDAC isoform 11): None of the compounds tested, including largazole thiol 6, showed any inhibitory activity | inhibitory activity against isoform 9 (HDAC isoform 9): None of the compounds tested, including largazole thiol 6, showed any inhibitory activity | inhibitory activity against isoform 7 (HDAC isoform 7): None of the compounds tested, including largazole thiol 6, showed any inhibitory activity | inhibitory activity against isoform 4 (HDAC isoform 4): None of the compounds tested, including largazole thiol 6, showed any inhibitory activity

CCCCCCCC(=O)SCC/C=C/[C@@H]1CC(=O)NCc2nc(cs2)C2=N[C@@](C)(CS2)C(=O)N[C@@H](C(C)C)C(=O)O1 [compound 5, largazole]
HDAC8 inhibition (HDAC8): inhibited to a much lesser extent | HDAC10 activity in vitro (HDAC10): severely compromised | potency in vitro against HDAC6 (HDAC6): two orders of magnitude lower potency | HDAC11 inhibition (HDAC11): strongly inhibited | histone H3 (Lys9/14) hyperacetylation [1]: dose-dependent increase | histone H3 (Lys9/14) hyperacetylation [2]: dose-dependent increase

CC(C)[C@@H]1NC(=O)[C@]2(C)CSC(=N2)c2csc(n2)CNC(=O)C[C@@H](/C=C/CCC(=O)NO)OC1=O [compound 7]
histone H3 (Lys9/14) hyperacetylation [1]: dose-dependent increase | histone H3 (Lys9/14) hyperacetylation [2]: dose-dependent increase
